Target: T1, OR2W3 (Homo sapiens) (UniProt Q7Z3T1)
T1 sequence (whole entry): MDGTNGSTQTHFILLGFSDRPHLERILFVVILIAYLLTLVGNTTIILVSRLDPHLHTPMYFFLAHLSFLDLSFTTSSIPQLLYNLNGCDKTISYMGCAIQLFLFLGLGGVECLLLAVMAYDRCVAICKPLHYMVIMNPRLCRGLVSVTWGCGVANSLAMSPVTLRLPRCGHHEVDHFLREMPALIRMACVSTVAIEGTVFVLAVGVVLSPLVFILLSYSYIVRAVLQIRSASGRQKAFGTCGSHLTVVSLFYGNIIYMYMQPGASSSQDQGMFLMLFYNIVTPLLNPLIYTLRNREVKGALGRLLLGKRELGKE
Conditions: stereoisomer not certain
Outline: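 Whether a receptor–molecule pair is responsive (active) rests on the original authors' judgment that its measured signal was statistically different from baseline. Pairs without that judgment are non-responsive (inactive). Sources used varied assay methods, commonly transient luciferase assays in mammalian cell lines.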
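Further: active if original authors judged signal statistically different from baseline.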

Odorant receptor agonist call, inactive:
Cc1cccc(C)c1C
CCCCCCCC(=O)OC
CCC(C)CO (stereo unspecified)
CCCCCCCCCCCCCC(=O)OC
CCCCCCCCCCCCO
CCCCCCCCCCCC(=O)O
CC(=O)O
CCCCC(=O)C(C)=O
C=C1CCC2CC1C2(C)C (stereo unspecified)
CCCCCCCCCC(=O)OC
CCCCCCCCCCCCCCCCCC(=O)[O-].[H+]
CCCCCCCC(=O)OCC
O=c1ccc2ccccc2o1
CCCCCCCCCCCC(=O)OC
COc1ccc2[nH]cc(CCNC(C)=O)c2c1
CCCO
CCCCCCCCCCCCCC(=O)OCC
CCCCCCCCCCCCCCCC(=O)[O-].[H+]
CCCC(=O)CC
CCCCCCCCCCCCCCCCCC(=O)OCC
C=C(C)C1CC=C(C)CC1 (stereo unspecified)
CC(O)C(=O)[O-].[H+] (stereo unspecified)
CCCCCCCCCCCCCCCC(=O)OCC
CCC(O)CC
CCCCCCCCO
CCCCCCCCCCCC(=O)OCC
CC(C)=CCCC(C)=CCCC(C)=CCO
CC1=CCC2CC1C2(C)C (stereo unspecified)
CCCCCCCCCCCCCCC(=O)O
CCCCCCCCCCCCCCCC(=O)OC
CCC(=O)O
Cc1cnc(C)cn1
CCCCCCCCCCCCCCCCCC(=O)OC
CCCCCCCCCCCCCC(=O)O
CC(C)=CCCC(C)=CCO
CCCCCCCCCC(=O)OCC

Reference: the M2OR odorant receptor database
